Arrestin-AP2 inh: inhibitors of human beta-arrestin and AP2 interaction. actives 0.31% (n = 340,000). inhibition, % at 10 µM. FITC-arrestin peptide / GST-AP2 beads, flow cytometry; AP2 beta2 appendage carries R879A mutation;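 active = inhibition above a set limit, near 3 SD of compounds lacking own fluorescence, cut at about 54% in these data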
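System: GST-tagged AP2 beta2-adaptin appendage (R879A) on 4 µm glutathione beads / Reagent: FITC-arrestin peptide, 50 nM / Detection: HyperCyt-sampled flow cytometry, FL1 channel, ex 488/em 535 nm / Timing: 12 min plus 1 h, RT / Buffer or medium: PBS plus Tween 20 (0.05%) and BSA (0.1%)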
MEKK2wt PB1 HTS: raises or lowers MEK5 binding to wildtype human MEKK2 PB1 domain; Q9Y2U5; bead flow cytometry, Alexa488-MEK5 binding to MEKK2 WT; actives lie on both sides; binding response (% of control), % at 10 µM; actives 1.1% (n = 290,000); in the data active = binding response below about 67% or above about 130%
MEKK3 PB1 HTS: raises or lowers MEK5 binding to the human MEKK3 PB1 domain | Q99759 | bead-based flow cytometry, Alexa488-MEK5 binding to MEKK3; actives lie on both sides; 0 = blocked by unlabeled MEK5, 100 = vehicle | binding response (% of control), % at 10 µM | actives 1.4% (n = 290,000) | AID 1529;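 active = binding response more than 3 SD above or below the average of its plate-row segment, actives on both sides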;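 also: Alexa488 bead fluorescence after subtracting the streptavidin-only scavenger bead signal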
Target sequence (Q99759 whole entry, looked up, the tested form may be a part): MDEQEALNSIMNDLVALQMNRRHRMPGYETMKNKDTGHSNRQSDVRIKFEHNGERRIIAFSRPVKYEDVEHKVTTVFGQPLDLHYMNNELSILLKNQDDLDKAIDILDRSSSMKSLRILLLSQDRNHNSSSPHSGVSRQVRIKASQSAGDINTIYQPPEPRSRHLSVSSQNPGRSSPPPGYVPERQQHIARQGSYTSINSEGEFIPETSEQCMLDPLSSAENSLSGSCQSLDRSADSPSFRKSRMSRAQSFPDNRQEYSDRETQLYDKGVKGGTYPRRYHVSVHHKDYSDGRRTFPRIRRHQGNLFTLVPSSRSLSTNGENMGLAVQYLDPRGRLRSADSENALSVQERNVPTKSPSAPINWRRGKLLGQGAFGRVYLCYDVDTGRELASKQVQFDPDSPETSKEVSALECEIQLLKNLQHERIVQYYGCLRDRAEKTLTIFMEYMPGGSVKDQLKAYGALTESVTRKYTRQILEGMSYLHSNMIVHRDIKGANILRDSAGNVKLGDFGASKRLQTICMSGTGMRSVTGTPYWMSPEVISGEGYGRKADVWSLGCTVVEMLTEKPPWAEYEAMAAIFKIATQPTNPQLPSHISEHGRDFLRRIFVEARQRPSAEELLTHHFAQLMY
MEKK2 mut-MEK5: signal of MEK5 binding to mutant human MEKK2 PB1 domain. bead flow cytometry, Alexa488-MEK5 binding to MEKK2 mutant. percent response, % at 10 µM. actives 0.35% (n = 290,000); in the data active = percent response above about 24%, passing the limit was not always enough
MEKK2wt confirm: raises or lowers MEK5 binding to wildtype human MEKK2, retest; bead flow cytometry, Alexa488-MEK5 binding to MEKK2 WT; actives lie on both sides; shares compounds with MEKK3 PB1 HTS; actives 2.4% (n = 5,900); binding response (% of control), % at 10 µM; AID 1892; in the data active = binding response below about 16% or above about 210%; inactive = in between
MEKK2mut-MEK5: signal of MEK5 binding to mutant human MEKK2, retest; shares compounds with MEKK3 PB1 HTS; bead flow cytometry, Alexa488-MEK5 binding to MEKK2 mutant; percent response, % at 10 µM; actives 2% (n = 5,900); AID 1893; in the data active = percent response mostly above about 71%, no sharp cut-off; inactive = mostly below about 38%;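 also: higher means compound restores mutant binding toward wildtype level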
MEKK3 confirm: confirmation of inhibitors of MEK5 binding to human MEKK3 | AID 1894 | actives 1.8% (n = 5,900) | binding response (% of control), % at 10 µM | bead flow cytometry, Alexa488-MEK5 binding to MEKK3; active compounds read low | shares compounds with MEKK3 PB1 HTS;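 active = binding response below 72% of control, or above a set upper limit, though filed actives all read lower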;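 also: lower values mean stronger disruption of MEK5 binding to MEKK3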
Large screens that a line does not name were inactive (follow-up assays come after a bar, where shown); [ ] = remark or other dose. The list is not random: actives were taken first. Their share in the collection is about 2.3%.

Clc1ccccc1C=NNc1ccccn1	none (no result: MEKK2wt PB1 HTS, MEKK3 PB1 HTS, MEKK2 mut-MEK5)
COc1ccc(Nc2nc3ccc(C)cc3cc2C#N)c(OC)c1	none
COc1ccc(OC)c(CCNC(=O)c2ccc(NC3=NC4CS(=O)(=O)CC4S3)cc2)c1 (stereo not given)	none
O=C(NCC(=O)N(c1ccccc1)C(C(=O)NCC1CCCO1)c1ccccc1)c1ccco1 (stereo not given)	MEKK3 PB1 HTS 125.0 | MEKK2wt confirm inactive | MEKK2mut-MEK5 inactive | MEKK3 confirm inactive
CN(CC(=O)Nc1ccccc1C(F)(F)F)C(=O)c1cc([N+](=O)[O-])ccc1N1CCOCC1	none
Cc1cccc(-n2c(-c3ccccc3)c[nH]c2=S)c1C	none
CCN1CCN(Cc2ccc(NC(=O)c3cc(NC(=O)C(=O)c4c[nH]c5ccccc45)cc(OC)c3)cc2C(F)(F)F)CC1	MEKK2wt PB1 HTS 195, MEKK2 mut-MEK5 131 | MEKK2wt confirm 227 | MEKK2mut-MEK5 146 | MEKK3 confirm inactive
CC(C)c1ccc(NC(=O)c2snc3ccc(Cl)cc23)cc1	MEKK3 PB1 HTS 130 | MEKK2wt confirm inactive | MEKK2mut-MEK5 inactive | MEKK3 confirm inactive
COc1ccc(/C(N)=N/OC(=O)Cc2cccs2)cc1OC	MEKK3 PB1 HTS 150 | MEKK2wt confirm inactive | MEKK2mut-MEK5 inactive | MEKK3 confirm inactive
Cc1ccc(NC(=O)c2ccco2)c(NC(=O)C2CCCO2)c1 (stereo not given)	none
Cc1ccc(C(=O)CC(C(=O)O)n2cnc([N+](=O)[O-])n2)cc1 (stereo not given)	MEKK3 PB1 HTS 49.0[inhibitor] | MEKK2wt confirm inactive | MEKK2mut-MEK5 inactive | MEKK3 confirm inactive
Cc1cccc(C)c1OCc1cc(C(=O)NCC2CC2)no1	none
O=C(CN1CCOCC1)NNc1c2ccccc2nc2ccccc12	MEKK2wt PB1 HTS 37.0[inhibitor], MEKK3 PB1 HTS 40.0[inhibitor] | MEKK2wt confirm inactive | MEKK2mut-MEK5 inactive | MEKK3 confirm inactive
O=c1c2sccc2nc(SCc2ccc([N+](=O)[O-])cc2)n1Cc1ccccn1	MEKK3 PB1 HTS 63[inhibitor] | MEKK2wt confirm inactive | MEKK2mut-MEK5 inactive | MEKK3 confirm inactive
COC(=O)/C=C1\C(=O)N(c2nc3ccccc3s2)C(=S)N1c1ccc(F)cc1	MEKK2wt PB1 HTS 0.0[inhibitor], MEKK3 PB1 HTS 1.0[inhibitor] | MEKK2wt confirm inactive | MEKK2mut-MEK5 inactive | MEKK3 confirm inactive
O=C(NCC1CCCO1)C(c1cccs1)N(C(=O)Cn1nnc(-c2cccs2)n1)C1CCCC1 (stereo not given)	none
O=C(NCCc1ccccc1)C1CCC(=O)N1CCc1ccccc1 (stereo not given)	none
COc1cccc(CN2CCC(n3nccc3NC(=O)CCOc3ccccc3)CC2)c1	none
O=C(NCCC1=CCCCC1)C1CCN(S(=O)(=O)c2ccc(Br)s2)CC1	none
COc1cc(NC(=O)c2ccccc2F)ccc1NC(=O)c1cc2ccccc2o1	none
COc1ccc(-c2cc(C3CCNCC3)[nH]n2)cc1	MEKK2wt PB1 HTS 154.0 | MEKK2wt confirm inactive | MEKK2mut-MEK5 inactive | MEKK3 confirm inactive
CN1C(=O)CSC1=S	none
CCC(C)(C(=O)NC1CCCC1)N(C(C)=O)c1ccc(C)cc1 (stereo not given)	MEKK2wt PB1 HTS 2.0[inhibitor], MEKK3 PB1 HTS 2.0[inhibitor] | MEKK2wt confirm inactive | MEKK2mut-MEK5 inactive | MEKK3 confirm inactive
CCN(CC)CCOC(=O)c1ccc(N/C=C(/C#N)c2nc(-c3cc4ccccc4oc3=O)cs2)cc1	MEKK2wt PB1 HTS 36[inhibitor], MEKK3 PB1 HTS 15[inhibitor] | MEKK2wt confirm 14[inhibitor] | MEKK2mut-MEK5 inactive | MEKK3 confirm 13
Cc1cccc(Nc2nnc(SCC(=O)NC3CCCc4ccccc43)s2)c1 (stereo not given)	MEKK2wt PB1 HTS 3.0[inhibitor], MEKK3 PB1 HTS 3.0[inhibitor] | MEKK2wt confirm inactive | MEKK2mut-MEK5 inactive | MEKK3 confirm inactive
O=C(Nc1ccc2c(c1)OCCO2)c1cccc(C(=O)Nc2ccc3c(c2)OCCO3)c1	none
Cn1nc2c3cc(F)ccc3n(Cc3ccc(F)cc3)cc-2c1=O	none
CCC(C)(C)NC(=O)CN(C(=O)CCC(=O)Nc1nccs1)c1cccc(C)c1	MEKK2 mut-MEK5 26 | MEKK2wt confirm inactive | MEKK2mut-MEK5 inactive | MEKK3 confirm inactive
Cc1ccc(NC(=O)Cn2nc(-c3ccccc3)nc2-c2ccccc2)c(C)c1	MEKK3 PB1 HTS 150.0 | MEKK2wt confirm inactive | MEKK2mut-MEK5 inactive | MEKK3 confirm inactive
COc1ccc(Cl)cc1C(=O)Nc1ccccc1N1CCN(C(=O)C(C)C)CC1	none
COc1cccc(CN2CCCCC2C(=O)O)c1 (stereo not given)	MEKK3 PB1 HTS 40.0[inhibitor] | MEKK2wt confirm inactive | MEKK2mut-MEK5 inactive | MEKK3 confirm inactive
Cc1ccccc1NC(=O)COc1nsnc1N1CCOCC1	MEKK2wt PB1 HTS 2.0[inhibitor], MEKK3 PB1 HTS 2.0[inhibitor] | MEKK2wt confirm inactive | MEKK2mut-MEK5 inactive | MEKK3 confirm inactive
O=C(O)c1cccc(N/N=C/C2=C(Cl)c3cc(Cl)ccc3SC2)c1	MEKK2wt PB1 HTS 10.0[inhibitor], MEKK3 PB1 HTS 28.0[inhibitor] | MEKK2wt confirm inactive | MEKK2mut-MEK5 inactive | MEKK3 confirm inactive
C/C=C(/C)C(=O)O[C@@H]1[C@H](OC(C)=O)c2c(ccc3ccc(=O)oc23)OC1(C)C	none
O=C(O)C1Cc2[nH]cnc2C(c2cccc([N+](=O)[O-])c2)N1 (stereo not given)	none
CC(C)C[C@@H](CNC(=O)OC(C)(C)C)NC(=O)c1nc[nH]c1C(=O)N[C@@H](CC(C)C)C(=O)CNC[C@H](CC(C)C)NC(=O)c1nc[nH]c1C(=O)N[C@@H](Cc1c[nH]c2ccccc12)C(=O)OC(C)(C)C	none (no result: MEKK2wt PB1 HTS, MEKK3 PB1 HTS, MEKK2 mut-MEK5)
C/C(=N/NS(=O)(=O)c1ccccc1)c1ccc(NC(=O)C2CC2)cc1	none
N#C/C(=N\Nc1ccccc1)C(=N)N1CCOCC1	MEKK3 PB1 HTS 130.0 | MEKK2wt confirm inactive | MEKK2mut-MEK5 inactive | MEKK3 confirm inactive
O=c1[nH]c(SCC2CCCCO2)nc2ccccc12 (stereo not given)	MEKK3 PB1 HTS 73.0[inhibitor] | MEKK2wt confirm inactive | MEKK2mut-MEK5 inactive | MEKK3 confirm inactive
CN(C)CCNc1ncnc2oc(-c3ccccc3)c(-c3ccccc3)c12	none
O=C(Cc1cccc(NC(=O)C2CCN(C(=O)CCc3ccccc3)CC2)c1)Nc1cccc(C(=O)N2CCCCC2)c1	none (no result: MEKK2wt PB1 HTS, MEKK3 PB1 HTS, MEKK2 mut-MEK5)
CCN(CC)CCOC(=O)c1ccc(N/C=C(/C#N)c2nc(-c3ccc(OC)cc3)cs2)cc1	MEKK3 PB1 HTS 22[inhibitor] | MEKK2wt confirm 212 | MEKK2mut-MEK5 inactive | MEKK3 confirm inactive
CSc1cccc(NC(=S)N(CCCN2CCCC2)Cc2cccn2Cc2ccc(Cl)cc2)c1	MEKK2wt PB1 HTS 270, MEKK2 mut-MEK5 94 | MEKK2wt confirm 245 | MEKK2mut-MEK5 77 | MEKK3 confirm inactive
O=C(COC(=O)c1ccccc1SCC(=O)N1CCCC1)NC1CCS(=O)(=O)C1 (stereo not given)	none (no result: MEKK2wt PB1 HTS, MEKK3 PB1 HTS, MEKK2 mut-MEK5)
CSCCC(NC(=O)c1ccc(Cl)c([N+](=O)[O-])c1)C(=O)N1CCN(C/C=C/c2ccccc2)CC1 (stereo not given)	none (no result: MEKK2wt PB1 HTS, MEKK3 PB1 HTS, MEKK2 mut-MEK5)
CN1CCN(CC(=O)Nc2nc3ccccc3s2)CC1	none
CCn1c(SCC(=O)Nc2cc(C(C)(C)C)nn2-c2ccccc2)nnc1-c1cccs1	MEKK3 PB1 HTS 151 | MEKK2wt confirm inactive | MEKK2mut-MEK5 inactive | MEKK3 confirm inactive
